This passage reports inhibition results from PubChem BioAssay AID804 (SRMLSC, 2007).

In all, about 140,000 compounds went through this assay and about 710 (0.51%) were called active. This is one part of a sample in which actives are shown more often than they occur. Unmarked numbers belong to inactive results.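 The calls were made as follows: active = inhibition above a set limit, 3 SD over the mean compound inhibition (cut at about 44% in these data); inactive = the rest.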

A short description of the assay: growth inhibitors of yeast BB579 in restrictive medium, primary screen, yeast lifespan-shortening project, S. cerevisiae (AID 804). The settings on record: OD615, 48 h, at 10 µM, active compounds read high. The method in brief: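 Test system: S. cerevisiae DeaD strain BB579 yeast; Medium: restrictive CSMM-D medium; Compound: one dose, 10 µM compound with 0.25% DMSO; Incubation: 4 h cell preincubation, 48 h compound exposure, 30 °C humidified; Signal: OD at 615 nm; Benchmarks: amphotericin B at 10 µg/mL as positive control.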
As for `CCN(CC)c1ccc(S(=O)(=O)N2CCOCC2)cc1NC(=O)CSc1cccc[n+]1[O-]`, the inhibition was 89% (active).

As for `Cn1c(-c2ccco2)nc2cc3ccccc3cc21`, the inhibition was 60.5% (active).

With `S=C1SCN(CCN2CCOCC2)CN1Cc1ccccc1`, the inhibition was 39.7%.

Take `CN1c2ccccc2-c2nc3ccccc3n2C1c1ccco1` (stereo not given): the inhibition is -46.1%.

With `O=C(Nc1cccc([N+](=O)[O-])c1)c1ccc2c(c1)OCO2`, the inhibition is -10.3%.

As for `COc1ccc(C(=O)C[n+]2ccc(C)cc2)cc1`, the inhibition was -28.4%.

For the compound `O=C(CN1CCN(c2ccc(O)cc2)CC1)Nc1cc(S(=O)(=O)N2CCOCC2)ccc1Cl`, the inhibition is -37.9%.

Turning to `Cc1ccc(NC(=O)c2cccs2)cc1S(=O)(=O)N(C)C`, the inhibition is -35.7%.

Take `Cc1scc(C(=O)NNC(=S)NCc2ccccc2)c1C`: the inhibition is -2.5%.

As for `CCOC(=O)c1cnc(-n2nc(C)cc2C)nc1NNc1cc(C)nc(-c2ccccc2)n1`, the inhibition was 63.6% (active).

For the compound `Cc1c(Cl)cccc1NC(=O)Nc1ccc(C(=O)N2CCCC2)cc1`, the inhibition was -7.32%.

Consider `O=C(COC(=O)c1cc(-c2cccs2)nn1-c1ccccc1)Nc1cc([N+](=O)[O-])ccc1Cl`, for which the inhibition is -30.3%.

Take `COCCn1c(SCC(=O)Nc2ccc3c(c2)CCC3)nc2ccccc2c1=O`: the inhibition was -36.9%.

Turning to `Cc1nn(Cc2ccccc2)c(C)c1C(=O)NCCN1C(=O)S/C(=C\c2ccc(F)cc2)C1=O`, the inhibition was -32.9%.

For `CCS(=O)(=O)N1Cc2ccccc2CC1C(=O)Nc1nc2ccc(F)cc2s1` (stereo not given), the inhibition was -23%.

With `COC(=O)Cn1c2ccc(C)cc2c2nc(C)sc21`, the inhibition was 43.6% (active).

As for `COc1ccc(NC(=O)Nc2ccc3nc(C)c(C)nc3c2)cc1`, the inhibition is -50.2%.

On to `COc1ccc(C(=O)O/N=C(\N)Cc2ccc(Cl)cc2Cl)cc1OC`, for which the inhibition is -25.8%.

Regarding `Cc1cc(C)cc(OCC(=O)Nc2nc3ccc([N+](=O)[O-])cc3s2)c1`, the inhibition was -41.2%.

Turning to `CCOC(=O)c1sc2nc(C)nc(SCC(N)=O)c2c1C`, the inhibition was -20.9%.

`Clc1cccc(CN2COc3c(cc(Cl)c4cccnc34)C2)c1`: the inhibition is 99.4% (active).

For `COCC(C)n1c(C)cc(C(=O)CSc2cc(C)c3ccccc3n2)c1C` (stereo not given), the inhibition was -56.2%.

Regarding `COC(=O)C(NC(=O)c1ccc(OC)cc1)(Nc1ncc(S(=O)(=O)c2ccc([N+](=O)[O-])cc2)s1)C(F)(F)F` (stereo not given), the inhibition was -39.1%.

As to `Cc1ccc(Cl)cc1N1CCN(C(=O)c2cccc3c(=O)c(C)c(-c4ccccc4)oc23)CC1`, the inhibition was -11.9%.

On to `O=C(c1cccc(C(=O)N2CCN(c3ccc(F)cc3)CC2)c1)N1CCN(c2ccc(F)cc2)CC1`, for which the inhibition was -61.4%.

As to `COc1ccc2nc(/N=C(\N)NC(=O)Nc3ccccc3)nc(C)c2c1`, the inhibition is 68.3% (active).

For `COc1cccc(NC(=S)N(CCc2c(C)[nH]c3ccccc23)Cc2ccco2)c1`, the inhibition was -16.9%.

With `COc1ccc(C(=O)/C=C/c2ccc(OC3CSC3)cc2)cc1`, the inhibition is -16.1%.

On to `N#C/C(=C/c1cccc([N+](=O)[O-])c1)c1nnc2n1CCCCC2`, for which the inhibition was -18.8%.

With `O=C(CCc1nc2ccccc2c(=O)[nH]1)OCC(=O)c1cccc(Cl)c1`, the inhibition was -13.4%.

As to `O=C(NC1CCCC1)C(NS(=O)(=O)c1ccc(Br)s1)c1ccccc1` (stereo not given), the inhibition was -26.3%.

As to `O=C1OC(OC(=O)c2ccccc2Br)C(N2CCOCC2)=C1Cl` (stereo not given), the inhibition is -32.6%.

Take `CCOc1cc(N2CCOCC2)c(OCC)cc1NC(=O)COC(=O)[C@H](Cc1c[nH]c2ccccc12)NC(C)=O`: the inhibition was -16%.

`C/C(CC(=O)Nc1ccc(Cl)cc1)=N\NC(=O)C(=O)NCCO`: the inhibition is -6.42%.

Regarding `Cc1ccc(C(=O)Nc2sc(Cc3ccc4c(c3)OCO4)c(C)c2C(N)=O)cc1`, the inhibition is -10.9%.

Consider `O=C(NC(Nc1nc2ccc([N+](=O)[O-])cc2s1)(C(F)(F)F)C(F)(F)F)c1ccccc1`, for which the inhibition is 77.5% (active).

Turning to `COc1ccccc1CN(C)C(=O)C1(c2ccc(Cl)cc2)CC1`, the inhibition is -2.98%.

Turning to `Cc1cc2oc(C(=O)Nc3c(C)n(C)n(-c4ccccc4)c3=O)c(C)c2cc1Cl`, the inhibition was -44%.

Consider `COc1ccc(Cc2nnc(N/N=C/c3ccccc3O)[nH]c2=O)cc1OC`, for which the inhibition was -57%.

Take `CCOC(=O)c1cnc(-c2ccccc2)nc1Oc1ccc(C)cc1`: the inhibition was -3.41%.

In the case of `CCC(NC(=O)c1ccccc1NC(=O)c1ccccc1)C(=O)NNC(=O)CSc1nc2ccccc2o1` (stereo not given), the inhibition was -6.61%.

With `CCn1ncc(CNC(=O)C2(C)CC2(Br)Br)c1C` (stereo not given), the inhibition is -38.8%.

Take `Cc1cc(Cl)ccc1NC(=S)N1CCC(C(N)=O)(N2CCCCC2)CC1`: the inhibition was 1.37%.

As to `O=C1c2ccccc2NC(c2ccc(-c3cccc(Cl)c3)o2)N1O` (stereo not given), the inhibition is 64.1% (active).

`CCNC(=O)NC(=O)C(C)OC(=O)C1CCN(S(=O)(=O)c2ccccc2F)CC1` (stereo not given): the inhibition was 6.21%.

Regarding `Cc1ccc2nc(S(=O)(=O)O)[nH]c2c1`, the inhibition is -11.6%.

For the compound `Cn1c(=O)c(Sc2ccc(Cl)cc2)c(O)c2ccccc21`, the inhibition was -21.7%.

For `O=C(CSc1ncn[nH]1)Nc1nsc(-c2ccccc2)n1`, the inhibition was 4.99%.

Take `COc1ccc(Br)cc1/C=N/n1c(C)nnc1C`: the inhibition was -33.3%.

Consider `Cc1cccc(OP(=O)(Nc2c(C)n(C)n(-c3ccccc3)c2=O)Oc2cccc(C)c2)c1`, for which the inhibition was -0.66%.
